Compounds with a hit are over-represented: about 2.3% of the library has one in this group of screens.
STEP block: STEP (human) phosphatase inhibition; 360,000 tested, 0.25% active; P54829; AID 588621; recombinant STEP, OMFP fluorogenic substrate, fluorescence; inhibition, % at 20 µM;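 active = inhibition at 20 µM, scaled per plate between control wells, above about 37%, limit read from the data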
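Material: STEP (striatal-enriched tyrosine phosphatase) enzyme, cell-free | Medium: 50 mM Bis-Tris pH 6.0 with 2.5 mM DTT and 0.005% Tween 20 | Read-out: Percent inhibition scaled to no-enzyme and uninhibited-enzyme controls, plate-pattern corrected | Signal: Fluorescence read at 480 nm ex / 540 nm em | Times: 20 min reaction, room temperature, in the dark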
Scp1 inh: blocks human Scp-1 phosphatase activity. Q9GZU7. Recombinant Scp1, phosphopeptide, malachite green phosphate absorbance. inhibition, % at 20 µM. 340,000 tested, 0.88% active. AID 493091;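 active = inhibition above about 50% at 20 µM, limit read from the data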
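Test system: SCP-1 phosphatase catalytic domain, residues 76-261; measured by: colorimetric phosphate reagent with accelerator and stabiliser, absorbance at 630 nm; timing: enzyme reaction 45 min at room temperature, colour 5 min, stabilisation 30 min; also added: Phosphorylated 17-residue peptide substrate; compound dosing: one concentration, 20 µM, with 1.0% DMSO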
NadD block: blocks S. aureus nicotinate mononucleotide adenylyltransferase. purified NadD enzyme, colorimetric absorbance read-out. inhibition, % at 20 µM. 360,000 tested, 0.78% active. AID 602399; in the data active = inhibition above about 26%
LMPTP inh: blocks human LMPTP phosphatase; P24666; recombinant LMPTP-A, OMFP fluorogenic substrate, fluorescence intensity; inhibition, % at 20 µM; 360,000 tested, 0.22% active; AID 651560;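 active = compounds that cut the enzyme signal by at least half of the control window in the single-dose screen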
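Assay system: LMPTP-A phosphatase enzyme | Input: 0.625 nM enzyme | Also added: Fluorogenic phosphatase substrate OMFP at 400 µM final | Compound dosing: One test concentration per compound, 20 µM, with 3% DMSO overall | Schedule: 50 min enzyme reaction at room temperature, protected from light | Signal: Fluorescence intensity | Benchmarks: no-enzyme and uninhibited controls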
SUMO1 PPI mod: modulators of human SUMO1-mediated protein-protein interactions; P63165; SUMO1 binding to a labelled peptide, TR-FRET, 1 h; 360,000 tested, 0.33% active; inhibition, % at 20 µM; AID 602429; in the data active = inhibition above about 37%
DNMT1 inh: blocks human DNA methyltransferase DNMT1; DNMT1 molecular beacon, Hinp1I cleavage, fluorescence; inhibition (reported as % activation of signal), % at 10 µM; 360,000 tested, 0.83% active; in the data active = inhibition above about 50%
Target sequence (P26358 504-1616 limits assumed): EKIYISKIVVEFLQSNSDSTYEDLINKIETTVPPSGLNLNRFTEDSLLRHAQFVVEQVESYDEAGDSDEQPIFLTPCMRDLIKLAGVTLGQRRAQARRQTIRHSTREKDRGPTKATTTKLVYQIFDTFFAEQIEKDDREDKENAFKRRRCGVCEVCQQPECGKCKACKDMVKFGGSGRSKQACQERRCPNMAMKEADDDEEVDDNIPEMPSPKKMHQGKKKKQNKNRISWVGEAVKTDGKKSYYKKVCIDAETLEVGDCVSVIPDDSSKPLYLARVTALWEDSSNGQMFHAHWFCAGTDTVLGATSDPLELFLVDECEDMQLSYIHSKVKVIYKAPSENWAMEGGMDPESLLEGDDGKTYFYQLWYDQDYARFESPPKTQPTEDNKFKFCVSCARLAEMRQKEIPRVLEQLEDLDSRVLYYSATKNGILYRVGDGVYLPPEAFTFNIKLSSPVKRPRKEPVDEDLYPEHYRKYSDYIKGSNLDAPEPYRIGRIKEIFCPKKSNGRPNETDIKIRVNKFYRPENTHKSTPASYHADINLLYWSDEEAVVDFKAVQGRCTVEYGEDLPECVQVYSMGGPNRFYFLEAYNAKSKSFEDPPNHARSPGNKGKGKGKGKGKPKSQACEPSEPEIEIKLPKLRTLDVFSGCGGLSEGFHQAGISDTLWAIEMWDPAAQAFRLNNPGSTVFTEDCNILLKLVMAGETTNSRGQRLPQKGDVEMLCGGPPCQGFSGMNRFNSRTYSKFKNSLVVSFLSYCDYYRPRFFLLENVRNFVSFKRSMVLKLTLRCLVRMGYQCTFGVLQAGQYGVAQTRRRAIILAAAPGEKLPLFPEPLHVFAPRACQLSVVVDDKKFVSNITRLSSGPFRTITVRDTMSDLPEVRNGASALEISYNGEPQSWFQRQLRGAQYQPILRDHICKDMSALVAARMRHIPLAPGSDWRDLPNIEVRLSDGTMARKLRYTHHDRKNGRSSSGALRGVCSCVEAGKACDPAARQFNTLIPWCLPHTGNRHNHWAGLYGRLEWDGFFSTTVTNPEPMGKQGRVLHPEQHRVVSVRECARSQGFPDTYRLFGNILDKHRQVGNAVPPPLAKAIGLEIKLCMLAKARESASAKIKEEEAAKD
Scp-1 conf: Scp-1 (human) inhibition, single-dose confirmed; inhibition, % at 20 µM; recombinant SCP-1 catalytic domain, phosphate release, malachite green absorbance; shares compounds with Scp1 inh; 2,500 tested, 61% active
Scp-1 MG ctr: counter-screen for Scp-1 inhibitors: colorimetric interference; shares compounds with Scp1 inh; Colorimetric interference counterscreen, malachite green absorbance 630 nm; apparent inhibition (interference), % at 20 µM; 2,500 tested, under 10 active; AID 540313;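 note: compounds added after enzyme reaction finished so only phosphate colour detection is probed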
Scp-1 Tm shift: Scp-1 (human) binding by thermal shift. shares compounds with Scp1 inh. Recombinant SCP1, Sypro Orange thermal shift Tm. thermal shift relative to vanadate control, % at 40 µM. 1,500 tested, 25% active;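 active = substances whose mean melting-temperature shift, as a percentage of the reference inhibitor's shift, reaches about 5.3%, limit read from the data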
DNMT1 confirm: confirmation of human DNMT1 inhibitors; DNMT1 molecular beacon HinP1I cleavage, fluorescence; 2,300 tested, 8% active; inhibition, % at 10 µM; shares compounds with DNMT1 inh;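 active = average inhibition of at least 30% in the single-concentration confirmation test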
DNMT1 interf: counter-screen for DNMT1 inhibitors: spectral interference. shares compounds with DNMT1 inh. 2,300 tested, 1% active. activation (fluorescence interference), % at 10 µM. AID 602387. DNMT1 molecular beacon spectral interference counterscreen, fluorescence 485/520;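 active = activation of at least 30% at 10 µM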;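 note: DNMT1 catalytic domain with a HinP1I cleavage step and a FAM/dabcyl DNA beacon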
STEP conf: STEP (human) phosphatase inhibition, single concentration confirmation. inhibition, % at 20 µM. 520 tested, 32% active. recombinant STEP, OMFP fluorogenic substrate, fluorescence. shares compounds with STEP block. AID 623866; call rule not given here
NadD conf: NadD (S. aureus) inhibition, single concentration confirmation; shares compounds with NadD block; purified S. aureus NadD, colorimetric enzyme assay; inhibition, % at 20 µM; 2,000 tested, 13% active; in the data active = inhibition mostly above about 42%, no sharp cut-off; inactive = mostly below about 42%
Each line names hits and unclear results; the compound was inactive in the other large screens (follow-up assays come after a bar, where shown).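 Rule for the calls, unless noted: active = inhibition of at least 30% at 20 µM; inactive = the rest.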

Cc1ccc(NC(=O)CN2C(=O)N/C(=C/c3ccco3)C2=O)cc1	Scp1 inh 76, DNMT1 inh 85 | Scp-1 conf inactive | Scp-1 MG ctr inactive | DNMT1 confirm inactive | DNMT1 interf inactive
N#CC1=C2N=C(N)c3c(sc4c3CCCCC4)N2C2=C(C(=O)CCC2)C1c1ccccc1 (configuration not stated)	none
Cc1nnc(SCc2nc(N)nc(Nc3ccccc3)n2)s1	none
COc1ccc(CC(=O)Nc2ccc(-c3noc(-c4cccc(OC)c4)n3)cc2)cc1	DNMT1 inh 60.7 | DNMT1 confirm inactive | DNMT1 interf inactive
Cc1noc(C)c1NC(=O)N(C)C[C@@H]1Oc2c(NC(=O)c3ccncc3)cccc2C(=O)N([C@H](C)CO)C[C@@H]1C	Scp1 inh 94.2, NadD block 36.5 | Scp-1 conf 66.0 | Scp-1 MG ctr inactive | Scp-1 Tm shift inactive | NadD conf 57.4
COC(=O)[C@@]12C[C@@H](CC(=O)NCC34CC5CC(CC(C5)C3)C4)C(=O)N(Cc3ccco3)C1=CCC(C)(C)C2	none (no result: STEP block, Scp1 inh, NadD block, DNMT1 inh)
Cc1ccc(C(=O)Oc2ccc(C(=O)COC(=O)C3CC(=O)N(Cc4ccco4)C3)cc2)cc1 (configuration not stated)	Scp1 inh 60, DNMT1 inh 66 | Scp-1 conf 48 | Scp-1 MG ctr inactive | Scp-1 Tm shift inactive | DNMT1 confirm inactive | DNMT1 interf inactive
C[C@H](CO)N1C[C@H](C)[C@@H](CN(C)C(=O)Nc2ccc(C(F)(F)F)cc2)Oc2ccc(NC(=O)c3ccncc3)cc2C1=O	STEP block 52, Scp1 inh 77, LMPTP inh 64, DNMT1 inh 92 | Scp-1 conf inactive | Scp-1 MG ctr inactive | DNMT1 confirm inactive | DNMT1 interf inactive | STEP conf inactive
Cc1nnc(NC(=O)CCN2C(=O)/C(=C\c3ccccc3)SC2=S)s1	none
CC(C)N(C)CCOC(=O)c1ccccc1Cl	none
Cc1ccc(Cn2c(/C=C/c3ccco3)nc3ccccc32)cc1	NadD block 32, DNMT1 inh 76 | DNMT1 confirm inactive | DNMT1 interf inactive | NadD conf inactive
CCN1C(=O)C(=O)N(CC(=O)N(C)CC(=O)Nc2ccccc2Cl)C1=O	none | Scp-1 conf inactive | Scp-1 MG ctr inactive
O=C1C2C3C=CC(C2C(=O)N1c1nccs1)C1C(=O)N(c2nccs2)C(=O)C31 (configuration not stated)	none
CCOC(=O)c1cc(-c2ccccc2)sc1NC(=O)C(C)C	none
Nc1nc(SCC(=O)N2N=C3/C(=C/c4ccco4)CCCC3C2c2ccco2)n[nH]1 (configuration not stated)	none
COc1cc(O)c(C(C)=O)c(OC)c1	none
COc1ccc(N=C2NC(=O)/C(=C\C=C\c3ccco3)S2)cc1	NadD block 36.5, DNMT1 inh 79.7 | DNMT1 confirm inactive | DNMT1 interf inactive
O=[N+]([O-])c1ccc(O)c(Nc2ncnc3ccccc23)c1	STEP block 97, Scp1 inh 98, LMPTP inh 91 | Scp-1 conf 81 | Scp-1 MG ctr inactive | Scp-1 Tm shift inactive | STEP conf 36
Cc1cccc2sc(NC(=O)C3CCN(S(=O)(=O)c4cc([N+](=O)[O-])ccc4Cl)CC3)nc12	Scp1 inh 79.6, NadD block 45.8, DNMT1 inh 56.9 | Scp-1 conf 53.8 | Scp-1 MG ctr inactive | Scp-1 Tm shift 11.7 | DNMT1 confirm inactive | DNMT1 interf inactive | NadD conf inactive
CNS(=O)(=O)c1ccc(C)c(S(=O)(=O)NC)c1	none
COc1ncnc2c1ncn2CCCN1CCN(c2ncccn2)CC1	none (no result: Scp1 inh)
COc1cc(Br)cc(Br)c1OCC(=O)N/N=C/c1c(C)n(C)n(-c2ccccc2)c1=O	none
O=C(NNC(=O)c1cc2cc3ccccc3nc2s1)c1ccc(F)cc1	STEP block 97, Scp1 inh 105 | Scp-1 conf 68 | Scp-1 MG ctr inactive | Scp-1 Tm shift inactive | STEP conf inactive
Cc1cc(C(=O)N/N=C/c2ccc(-c3ccc([N+](=O)[O-])cc3Cl)o2)n[nH]1	STEP block 93.6, Scp1 inh 56.4, NadD block 39.8, LMPTP inh 69.4, SUMO1 PPI mod 67.5 | Scp-1 conf 68.5 | Scp-1 MG ctr inactive | Scp-1 Tm shift 8.7 | STEP conf 34.0 | NadD conf inactive
CN(CCC#N)C(=O)COC(=O)c1c2c(nc3ccccc13)/C(=C/c1ccco1)CC2	Scp1 inh 78, NadD block 50, LMPTP inh 59, DNMT1 inh 100 | DNMT1 confirm inactive | DNMT1 interf inactive | NadD conf 58
CCCCn1c(N)c(-c2nc3ccccc3o2)c2c([N+](=O)[O-])nn(C)c(=O)c21	STEP block 58, Scp1 inh 93, LMPTP inh 55, DNMT1 inh 87 | Scp-1 conf 68 | Scp-1 MG ctr inactive | Scp-1 Tm shift inactive | DNMT1 confirm inactive | DNMT1 interf inactive | STEP conf inactive
Cc1cccc(C)c1NC(=S)N1CCC(N(C)CC2CCCO2)CC1 (configuration not stated)	none
Cc1csc2c(=O)sc(NC(=O)c3cccs3)nc12	STEP block 95, Scp1 inh 97, LMPTP inh 69 | Scp-1 conf 63 | Scp-1 MG ctr inactive | Scp-1 Tm shift inactive | STEP conf inactive
O=C(Nc1ccc2c(c1)OCO2)C1CCN(S(=O)(=O)c2cccs2)CC1	none
O/N=C1/CCc2cccc3cccc1c23	none
CC(=O)N/C(=C\c1ccc(Br)s1)C(=O)O	none
Cc1ccc(NC(=O)COC(=O)COc2cccc3c2OC(C)(C)C3)cc1S(=O)(=O)N1CCOCC1	none
O=C(NC1CC1)C1CCN(S(=O)(=O)c2cc([N+](=O)[O-])ccc2Cl)CC1	Scp1 inh 75.7, NadD block 52.0, DNMT1 inh 89.7 | Scp-1 conf 68.9 | Scp-1 MG ctr inactive | Scp-1 Tm shift 11.4 | DNMT1 confirm inactive | DNMT1 interf inactive | NadD conf inactive
C[C@@H]1CN([C@H](C)CO)C(=O)c2cc(NC(=O)c3ccncc3)ccc2O[C@@H]1CN(C)C(=O)Nc1ccccc1	Scp1 inh 94.4, NadD block 61.2 | Scp-1 conf 61.4 | Scp-1 MG ctr inactive | Scp-1 Tm shift inactive | NadD conf 47.0

Source: PubChem BioAssay
